Most compounds without a hit are left out; they make up all but 2.3% or so of the library.
Calb FLC: C. albicans growth modulation with fluconazole; C. albicans CaCi-2 (fluconazole-resistant clinical isolate) + fluconazole, Alamar Blue growth, 48 h; growth inhibition, % (concentration not given with the values); actives 0.57% (n = 300,000); AID 1979;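 active = growth inhibition above about 58% in most replicates, limit read from the data, passing the limit was not always enough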;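 note: all wells also contain fluconazole at 8 µg/ml as a sub-toxic cotreatment; 0% = median of DMSO wells and 100% = median of geldanamycin control wells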
HGIII-sPLA2 inh: Inhibits HGIII-sPLA2 liposome hydrolysis, primary screen. Q9NZ20. QFRET BODIPY PC-A2 liposome hydrolysis, fluorescence. inhibition, % at 12.2 µM. actives 0.56% (n = 370,000);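 active = inhibition above mean plus 3 SD of compounds lying within the high and low control bounds, cut at about 19% in these data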;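 note: 0% = median of test compound wells and 100% = no enzyme DMSO wells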
Target sequence (Q9NZ20 whole entry, looked up): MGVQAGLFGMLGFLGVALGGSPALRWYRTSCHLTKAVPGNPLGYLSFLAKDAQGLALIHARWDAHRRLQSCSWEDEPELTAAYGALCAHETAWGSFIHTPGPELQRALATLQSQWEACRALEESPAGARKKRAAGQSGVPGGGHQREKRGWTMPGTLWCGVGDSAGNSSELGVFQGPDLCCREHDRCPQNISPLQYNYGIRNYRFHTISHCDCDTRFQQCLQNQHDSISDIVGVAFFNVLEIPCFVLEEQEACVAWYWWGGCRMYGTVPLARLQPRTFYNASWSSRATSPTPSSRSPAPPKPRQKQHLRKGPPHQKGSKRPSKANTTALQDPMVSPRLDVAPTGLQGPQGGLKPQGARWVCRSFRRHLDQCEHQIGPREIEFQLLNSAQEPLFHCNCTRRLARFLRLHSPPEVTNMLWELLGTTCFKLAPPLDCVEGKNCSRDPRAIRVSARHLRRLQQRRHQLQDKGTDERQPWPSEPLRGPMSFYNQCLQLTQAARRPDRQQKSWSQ
SKKanGAS inh: blocks kanamycin growth of S. pyogenes SKKanGAS strain; actives 1.3% (n = 300,000); inhibition, % at 7.5 µM; BacTiter-Glo, 6 h;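 active = mean replicate score, as percent of positive control median, at least 50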;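 note: strain carries kanamycin resistance gene driven by streptokinase promoter and grows in 40 µg/ml kanamycin; loss of luminescence reflects streptokinase promoter inhibition or plain growth inhibition; 0% = median of DMSO wells and 100% = positive control at its reference dose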
ASAP1 inh: inhibitors of human ASAP1 ArfGAP activity; inhibition, % at 16.5 µM; actives 0.19% (n = 360,000); Q9ULH1; ASAP1-stimulated ARF1 GTP hydrolysis, GDP FP detection; in the data active = inhibition above about 25%;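 note: 0% = vehicle with enzyme and substrate and 100% = no enzyme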
ARFGAP1 inhibitor: inhibitors of rat ARFGAP1; Arfgap1-stimulated ARF1 GTP hydrolysis, GDP FP detection; inhibition, % at 16.5 µM; actives 0.26% (n = 360,000);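 active = inhibition above a per-plate limit, mean inhibition of low control wells plus 3 SD, cut at about 25% in these data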;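 note: 0% = DMSO wells with enzyme and 100% = wells lacking Arfgap1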
Target sequence (Q62848 1-136 limits assumed): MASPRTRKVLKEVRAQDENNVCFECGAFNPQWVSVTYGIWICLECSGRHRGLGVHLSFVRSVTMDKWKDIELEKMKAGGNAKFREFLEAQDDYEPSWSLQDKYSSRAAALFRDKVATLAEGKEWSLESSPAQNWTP
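Repeats: one replicate per compound; assay system: rat Arfgap1 catalytic domain, aa 1-136; times: enzyme reaction 120 min at 25 °C after 20 min preincubation; detection: FP of antibody-bound GDP Alexa 633 tracer, ex 620/em 688 nm; benchmarks: high control wells lacking Arfgap1, low control full reaction with DMSO; reagent: human ARF1(Δ1-17)-GTP substrate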
ARFGAP1 inh conf: rat ARFGAP1 inhibition, confirmed; inhibition, % at 16.5 µM; actives 30% (n = 890); ARFGAP1-stimulated ARF1 GTP hydrolysis, GDP tracer FP; shares compounds with ARFGAP1 inhibitor;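 active = average inhibition over triplicates above the hit cutoff set in the earlier primary screen, cut at about 25% in these data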;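 note: 0% = Arfgap1 plus ARF1-GTP with DMSO and 100% = wells lacking Arfgap1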
An asterisk follows results filed as active.

CCOc1ccc2nc(SCC(=O)NCc3ccc(S(N)(=O)=O)cc3)sc2c1 was read as Calb FLC 8, HGIII-sPLA2 inh -5, SKKanGAS inh -5, ASAP1 inh 4 and ARFGAP1 inhibitor 4.
CCOc1cc(/C=C/C(=O)Nc2ccc(C(=O)NCCN(CC)CC)cc2)ccc1OCC(C)C was read as Calb FLC 16, HGIII-sPLA2 inh -17, SKKanGAS inh 5, ASAP1 inh 22, ARFGAP1 inhibitor 28* and ARFGAP1 inh conf 26*.
`CN(C)c1ccc(NC(=O)c2cn(-c3ccccc3)nc2-c2cccs2)cc1` gave Calb FLC 13, HGIII-sPLA2 inh 14, SKKanGAS inh -1, ASAP1 inh 6 and ARFGAP1 inhibitor 13.
For COc1cc(-c2n[nH]c(=S)n2-c2ccccc2C(F)(F)F)cc(OC)c1OC the results were Calb FLC -4, HGIII-sPLA2 inh 16, SKKanGAS inh 7, ASAP1 inh -15 and ARFGAP1 inhibitor 15.
For CCCCCCCCN1CCS(=O)(=O)N(Cc2ccc(F)cc2)C(C(=O)OC)C1 (stereo unspecified) the results were HGIII-sPLA2 inh 1.
For C[C@H]1[C@@H](OC(=O)Nc2ccc(Cl)cc2)CC[C@@]23CCCN2C(=O)CCC[C@@H]13 the results were HGIII-sPLA2 inh -9.
NC(=O)c1ccc(N=C2C(=O)Nc3ccc([N+](=O)[O-])cc32)cc1 was read as Calb FLC -19, HGIII-sPLA2 inh 10, SKKanGAS inh 10, ASAP1 inh 40*, ARFGAP1 inhibitor 37* and ARFGAP1 inh conf 9.
Screening CC1CC(C)CN(S(=O)(=O)CC23CCC(CC2=O)C3(C)C)C1 (stereo unspecified) returned Calb FLC 35, HGIII-sPLA2 inh 2, SKKanGAS inh 0, ASAP1 inh -6, ARFGAP1 inhibitor 25* and ARFGAP1 inh conf -9.
Screening Cn1c2ccccc2c(=O)c2ccc(-c3ccc4c(c3)OCO4)cc21 returned Calb FLC 3, HGIII-sPLA2 inh 2, SKKanGAS inh 21, ASAP1 inh 10, ARFGAP1 inhibitor 37* and ARFGAP1 inh conf 90*.
Screening CC(=O)Nc1ccc(NC(=O)c2cc(=O)c3cc(C)c(C)cc3o2)cc1 returned Calb FLC 6, HGIII-sPLA2 inh -5, SKKanGAS inh 11, ASAP1 inh 10, ARFGAP1 inhibitor 29* and ARFGAP1 inh conf 17.
For Cc1sc2ncnc(SCC(=O)Nc3cccc(S(N)(=O)=O)c3)c2c1C the results were HGIII-sPLA2 inh -9, ASAP1 inh -1, ARFGAP1 inhibitor 27* and ARFGAP1 inh conf 2.
`CCN(CC)S(=O)(=O)c1ccc(N2CCOCC2)c(NC(=O)COc2ccccc2C)c1` gave HGIII-sPLA2 inh 14, ASAP1 inh 2 and ARFGAP1 inhibitor 8.
`CNC(=O)OCc1ncn(-c2ccccc2)c1COC(=O)NC` gave HGIII-sPLA2 inh -5, ASAP1 inh -9 and ARFGAP1 inhibitor 20.
Screening O=C(Cc1ccccc1)NNC(=O)Nc1cccc(Cl)c1 returned Calb FLC -55, HGIII-sPLA2 inh -9, SKKanGAS inh 12, ASAP1 inh 11 and ARFGAP1 inhibitor 7.
O=C(Cc1cccs1)N/N=C/C=C\c1ccco1 was read as Calb FLC 2, HGIII-sPLA2 inh -5, SKKanGAS inh 7, ASAP1 inh 12 and ARFGAP1 inhibitor -2.
`CC(C)(C)c1cc[n+](-c2nc([O-])sc2C=O)cc1` gave Calb FLC 14, HGIII-sPLA2 inh -2, SKKanGAS inh -8, ASAP1 inh -3, ARFGAP1 inhibitor 27* and ARFGAP1 inh conf 0.
Cc1cc(Nc2cccc(Br)c2)cc(=O)n1-c1cccc(Br)c1 was read as HGIII-sPLA2 inh 0, ASAP1 inh -7 and ARFGAP1 inhibitor 11.
`COc1ccc(N2CCN(C(=O)CCNC(=O)c3ccc(C(C)(C)C)cc3)CC2)cc1` gave Calb FLC 15, HGIII-sPLA2 inh -7, SKKanGAS inh -2, ASAP1 inh 6 and ARFGAP1 inhibitor 4.
Screening COC(=O)C1=C(C)N(Cc2cccc(C(F)(F)F)c2)C(=NCc2ccccc2C(F)(F)F)NC1c1cccc(F)c1 (stereo unspecified) returned HGIII-sPLA2 inh -14, ASAP1 inh -2, ARFGAP1 inhibitor 27* and ARFGAP1 inh conf 13.
`C[C@H](CO)N1C[C@H](C)[C@@H](CN(C)S(=O)(=O)c2cn(C)cn2)OCc2cnnn2CCCC1=O` gave HGIII-sPLA2 inh 0, ASAP1 inh -1, ARFGAP1 inhibitor 51* and ARFGAP1 inh conf -1.
Screening C/C(N)=C(/C#N)C(=O)CSc1nncn1-c1ccccc1 returned Calb FLC -1, HGIII-sPLA2 inh 2, SKKanGAS inh 0, ASAP1 inh 0, ARFGAP1 inhibitor 28* and ARFGAP1 inh conf 0.
`CC(COc1cccc([N+](=O)[O-])c1)CN1CCC(C(O)(c2ccccc2)c2ccccc2)CC1` (stereo unspecified) gave HGIII-sPLA2 inh -11.
O=C(Nc1nc(-c2cccc3ccccc23)cs1)c1ccc2c(c1)S(=O)(=O)c1ccccc1C2=O was read as Calb FLC 11, HGIII-sPLA2 inh 10, SKKanGAS inh -3, ASAP1 inh -8, ARFGAP1 inhibitor 34* and ARFGAP1 inh conf 0.
For C[C@]1(CC/C(=C/CO)CO)[C@H](C=O)CC[C@@]23COC(=O)C2=CCC[C@@H]31 the results were HGIII-sPLA2 inh 1, ASAP1 inh -2 and ARFGAP1 inhibitor -12.
Screening COc1ccc(C(C)=O)cc1CSC(=S)N1CCSCC1 returned HGIII-sPLA2 inh 1, ASAP1 inh -1 and ARFGAP1 inhibitor 9.
Cc1sc2nc(SCC(=O)N(CCO)CCO)nc(N)c2c1C was read as Calb FLC 1, HGIII-sPLA2 inh 13, SKKanGAS inh 4, ASAP1 inh 8, ARFGAP1 inhibitor 28* and ARFGAP1 inh conf -1.
`Cc1cccc(Nc2nc(-c3ccc4c(c3)OCCO4)cs2)c1` gave Calb FLC -22, HGIII-sPLA2 inh 6, SKKanGAS inh 4, ASAP1 inh 17, ARFGAP1 inhibitor 26* and ARFGAP1 inh conf 2.
For CCC[C@H]1[C@@H](N(C)Cc2cccs2)CC[C@@]23CCCN2C(=O)CCC[C@@H]13 the results were HGIII-sPLA2 inh 1.
COc1ccc(/C=C/S(=O)(=O)NCc2ccccc2)c(CNC(=O)OC(C)(C)C)c1 was read as HGIII-sPLA2 inh 0.
For CCOc1cc2nc(-c3ccc(OC)c(OC)c3)nc(N3CCOCC3)c2cc1OC the results were Calb FLC 2, HGIII-sPLA2 inh 1, SKKanGAS inh 11, ASAP1 inh 2, ARFGAP1 inhibitor 26* and ARFGAP1 inh conf 14.
